# Assay results pooled from the literature.
# Protocols differ between the studies behind these lines.
# JAK3 JH1: Tyrosine-protein kinase JAK3, JH1 (JAK3, Homo sapiens, UniProt P52333)
# JAK3: Tyrosine-protein kinase JAK3 (JAK3, Homo sapiens, UniProt P52333)
Structure (SMILES),target,effect on,action,method,tested at,endpoint,value
Nc1ncc(-c2nc(N3CCOCC3)nc(N3CCOCC3)n2)c(C(F)F)n1,JAK3 JH1,binding,,competition with immobilised ligand,10 µM,remaining binding,46%
Cc1nn(C)cc1-c1nc2c(N3CCN(Cc4ccc(Cl)cc4)CC3)c(Cl)cnc2[nH]1,JAK3 JH1,binding,,competition with immobilised ligand,1 µM,remaining binding,0.85%
C#Cc1n[nH]c2c(-c3cn([C@@H](C)c4ccccc4)c(=O)[nH]c3=O)cc(F)cc12,JAK3,enzyme activity,inhibitor,,0.1 µM,inhibition,-12.1%
Cn1cc(-c2cccc(N3CCc4c(sc5c4CC(C)(C)C5)C3=O)c2CO)cc(Nc2ccncn2)c1=O,JAK3,enzyme activity,inhibitor,,1 µM,inhibition,-4%
O=c1[nH]c2ccccc2n1C1CCN(Cc2ccc(-c3[nH]c4cc5ncnc5cc4nc3-c3ccccc3)cc2)CC1,JAK3,cell-free assay,,,0.5 µM,remaining signal,100%
Cn1cncc1[C@@](O)(COc1ccc(C#N)cc1-c1ccc(OC(F)(F)F)cc1)c1ccc(C#N)cc1,JAK3 JH1,cell-free assay,,competition with immobilised ligand,1 µM,remaining binding,100%
COc1ncccc1-c1cnn2ccc(N3CCN(C(=O)OC(C)C)CC3)nc12,JAK3,binding,,competition with immobilised ligand,1 µM,remaining binding,71%
Cn1cc(-c2cc(F)cc(N3CCn4c(cc5c4CCCC5)C3=O)c2CO)cc(Nc2ccc(N3CCN(C4COC4)CC3)cn2)c1=O,JAK3,enzyme activity,inhibitor,,0.1 µM,inhibition,2%
CC(C)(C)c1cc(C=C(C#N)C#N)cc(Br)c1O,JAK3,enzyme activity,inhibitor,,0.5 µM,remaining activity,110%
C#Cc1n[nH]c2c(-c3cn(C(C)c4ccccn4)c(=O)[nH]c3=O)cc(F)cc12 (stereo not shown),JAK3,enzyme activity,inhibitor,,1 µM,inhibition,-4.9%
